Experimental data published in ChEMBL document CHEMBL1128301, “Cephalosporin derivatives of doxorubicin as prodrugs for activation by monoclonal antibody-beta-lactamase conjugates” (J Med Chem, 1995).

Experiments:
[1] = target: Beta-lactamase (Enterobacter cloacae) (UniProt P05364); assay: The kinetic constant(kcat) value as spectrophotometrically by using Enterobacter cloacae P99 beta-lactamase (ECIbL) enzyme as catalyst
Summary of the method: (§1)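 Spectrophotometric hydrolysis at 23 °C in PBS with 12.5 μg/mL BSA. EClbL was used at 0.1 μg/mL; BCbL and ECbL at 1.0 μg/mL. […] Initial velocities were linear over 1 min.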

[2] = target: Beta-lactamase TEM (Escherichia coli) (UniProt P62593); assay: The kinetic constant(kcat) value as spectrophotometrically by using Escherichia coli TEM-1 beta-lactamase (ECbL) enzyme as catalyst; summary of the method: as §1
Sequence of Beta-lactamase TEM (Escherichia coli) (P62593 whole entry): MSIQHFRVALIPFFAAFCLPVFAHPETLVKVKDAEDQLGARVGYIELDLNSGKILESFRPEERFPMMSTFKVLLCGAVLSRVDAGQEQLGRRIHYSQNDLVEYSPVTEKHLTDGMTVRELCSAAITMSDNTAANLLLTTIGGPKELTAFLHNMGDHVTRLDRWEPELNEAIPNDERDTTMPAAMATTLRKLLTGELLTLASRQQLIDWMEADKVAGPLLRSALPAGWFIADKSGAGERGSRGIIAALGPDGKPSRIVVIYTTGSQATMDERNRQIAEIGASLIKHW

[3] = target: T1, Metallo-beta-lactamase type 2 (Bacillus cereus) (UniProt P14488); assay: The kinetic constant(kcat) value as spectrophotometrically by using Bacillus cereus beta-lactamase (BCbL) enzyme as catalyst; summary of the method: as §1
T1 sequence (whole entry): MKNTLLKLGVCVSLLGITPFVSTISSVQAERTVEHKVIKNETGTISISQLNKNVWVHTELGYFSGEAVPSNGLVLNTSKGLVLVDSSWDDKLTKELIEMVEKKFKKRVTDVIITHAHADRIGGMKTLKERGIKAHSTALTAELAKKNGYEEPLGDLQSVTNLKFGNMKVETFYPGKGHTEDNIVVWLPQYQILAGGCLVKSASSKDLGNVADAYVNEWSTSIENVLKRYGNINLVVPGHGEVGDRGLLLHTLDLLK

Sequence of Beta-lactamase (Enterobacter cloacae) (P05364 21-381 limits assumed): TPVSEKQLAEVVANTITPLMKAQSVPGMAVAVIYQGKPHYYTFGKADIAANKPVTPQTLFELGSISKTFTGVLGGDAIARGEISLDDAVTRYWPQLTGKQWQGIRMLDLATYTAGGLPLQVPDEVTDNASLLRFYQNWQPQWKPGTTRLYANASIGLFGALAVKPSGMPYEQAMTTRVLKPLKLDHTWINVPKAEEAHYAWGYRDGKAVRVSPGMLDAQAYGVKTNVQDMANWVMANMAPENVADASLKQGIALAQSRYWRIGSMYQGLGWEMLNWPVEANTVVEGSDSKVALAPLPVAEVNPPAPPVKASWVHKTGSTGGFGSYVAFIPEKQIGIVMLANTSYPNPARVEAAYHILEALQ

COc1cccc2c1C(=O)c1c(O)c3c(c(O)c1C2=O)C[C@@](O)(C(=O)CO)C[C@@H]3OC1CC(NC(=O)OCC2=C(C(=O)O)N3C(=O)[C@@H](NC(=O)CCCC(=O)O)[C@H]3SC2)C(O)C(C)O1 (stereo partly drawn)
k cat [1]: 210 s⁻¹ | k cat [2]: 2.8 s⁻¹ | k cat [3]: 6.6 s⁻¹
